IC50 data for eight compounds are collected here from ChEMBL document CHEMBL3400051, “Five new phorbol esters with cytotoxic and selective anti-inflammatory activities from Croton tiglium” (Bioorg Med Chem Lett, 2015).

Structures are written as SMILES.

Experiment [1] concerns MCF7. In words: Cytotoxicity against human MCF7 cells assessed as cell viability after 72 hrs by CCK8 assay. The experiment is classed as functional, cell-based. The following applies: MCF7, 72 h. The gist of the method: (§1)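 Cells grown in RPMI or DMEM with 10% FBS and 1% penicillin/streptomycin at 37 °C, 5% CO2. Seeded at 400-800 cells/well in 384-well plates, treated with a range of compound concentrations or solvent control for 72 h. CCK8 reagent added, absorbance read at 450 nm; IC50 from dose-response curves. Taxol positive control.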
(In general: Tetrazolium assays rely on reduction of a dye to a coloured formazan, in cell work by metabolically active cells.)

Experiment [2] has as its system MOLT-4. As to the kind of experiment: Cytotoxicity against human MOLT4 cells assessed as cell viability after 72 hrs by CCK8 assay. The experiment is classed as functional, cell-based. The note with it: MOLT-4, 72 h. The gist of the method: as §1
Experiment [3] in a line: Cytotoxicity against human SGC7901 cells assessed as cell viability after 72 hrs by CCK8 assay. It counts as functional, cell-based. The note with it: SGC-7901, 72 h. The gist of the method: as §1
Experiment [4] has as its target T1, Prostaglandin G/H synthase 1 (Ovis aries, UniProt P05979).
T1 sequence (P05979 whole entry): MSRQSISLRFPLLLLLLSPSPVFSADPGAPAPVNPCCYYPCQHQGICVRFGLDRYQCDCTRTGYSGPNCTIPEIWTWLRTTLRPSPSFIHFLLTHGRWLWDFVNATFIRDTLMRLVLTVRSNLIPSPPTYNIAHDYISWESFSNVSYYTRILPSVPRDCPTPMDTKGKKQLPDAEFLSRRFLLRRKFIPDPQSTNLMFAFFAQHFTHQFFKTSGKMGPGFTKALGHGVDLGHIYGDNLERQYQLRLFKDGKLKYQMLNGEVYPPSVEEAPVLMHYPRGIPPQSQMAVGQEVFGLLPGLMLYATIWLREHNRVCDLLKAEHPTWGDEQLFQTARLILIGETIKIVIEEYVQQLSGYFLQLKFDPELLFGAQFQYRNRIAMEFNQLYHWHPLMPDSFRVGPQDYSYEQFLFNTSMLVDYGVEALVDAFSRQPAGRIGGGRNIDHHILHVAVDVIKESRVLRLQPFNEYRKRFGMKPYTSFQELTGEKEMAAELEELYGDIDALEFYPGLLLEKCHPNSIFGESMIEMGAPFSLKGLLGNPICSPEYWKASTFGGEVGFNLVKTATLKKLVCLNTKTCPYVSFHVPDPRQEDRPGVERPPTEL
As to the kind of experiment: Inhibition of ovine COX1 using fluorometric substrate after 15 mins.

In experiment [5] the test system is K562. As to the kind of experiment: Cytotoxicity against human K562 cells assessed as cell viability after 72 hrs by CCK8 assay. The experiment is classed as functional, cell-based. The note with it: K562, 72 h. In outline:
as §1

Experiment [6] can be described thus: Cytotoxicity against human HL60 cells assessed as cell viability after 72 hrs by CCK8 assay. The experiment is classed as functional, cell-based. The following applies: HL-60, 72 h. The gist of the method: as §1
Experiment [7] relates to HeLa. As to the kind of experiment: Cytotoxicity against human HeLa cells assessed as cell viability after 72 hrs by CCK8 assay. It counts as functional, cell-based. In outline:
as §1

For experiment [8], the system named is NCI-H1975. In words: Cytotoxicity against human NCI-H1975 cells assessed as cell viability after 72 hrs by CCK8 assay. The experiment is classed as functional, cell-based. The note with it: NCI-H1975, 72 h. The gist of the method:
as §1

Experiment [9] has as its target T2, Prostaglandin G/H synthase 2 (Homo sapiens, UniProt P35354).
T2 sequence (P35354 whole entry): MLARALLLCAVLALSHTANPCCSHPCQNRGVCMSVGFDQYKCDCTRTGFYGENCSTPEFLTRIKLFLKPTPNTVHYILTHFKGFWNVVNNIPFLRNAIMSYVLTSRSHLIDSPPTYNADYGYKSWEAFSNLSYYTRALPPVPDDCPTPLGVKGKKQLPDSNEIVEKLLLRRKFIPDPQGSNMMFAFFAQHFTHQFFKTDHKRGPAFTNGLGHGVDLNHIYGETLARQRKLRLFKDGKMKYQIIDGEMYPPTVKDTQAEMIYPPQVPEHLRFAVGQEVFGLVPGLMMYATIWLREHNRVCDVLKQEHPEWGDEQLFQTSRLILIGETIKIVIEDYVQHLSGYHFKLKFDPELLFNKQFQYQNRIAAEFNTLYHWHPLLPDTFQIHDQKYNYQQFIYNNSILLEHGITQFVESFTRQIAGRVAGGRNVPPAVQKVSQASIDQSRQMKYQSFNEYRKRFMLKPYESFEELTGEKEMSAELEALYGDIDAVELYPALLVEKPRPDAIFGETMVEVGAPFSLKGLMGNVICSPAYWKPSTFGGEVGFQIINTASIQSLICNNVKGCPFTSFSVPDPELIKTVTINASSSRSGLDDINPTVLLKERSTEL

Experiment [10] in a line: Cytotoxicity against human U937 cells assessed as cell viability after 72 hrs by CCK8 assay. It counts as functional, cell-based. The note with it: U-937, 72 h. The gist of the method:
as §1

Experiment [11] concerns A549. As to the kind of experiment: Cytotoxicity against human A549 cells assessed as cell viability after 72 hrs by CCK8 assay. The experiment is classed as functional, cell-based. The note with it: A549, 72 h. In outline: as §1
The test system of experiment [12] is HEK-293T. As to the kind of experiment: Cytotoxicity against human 293T cells after 44 hrs by MTT assay. It counts as cell-based. In outline:
(§2)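 Cells cultured in 88% DMEM, 12% FBS, 100 units/mL penicillin and streptomycin. Seeded at 2 × 10^5 cells/mL, 24 h at 37 °C in 5% CO2, then medium replaced with compound in growth medium at 80, 40, 20, 10 and 5 concentrations for 44 h. MTT (5 mg/mL) added for a further 4 h; absorbance at 490 nm. Untreated cells as negative control, Taxol positive control.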

Experiment [13] in a line: Cytotoxicity against human LX2 cells after 44 hrs by MTT assay. It counts as cell-based. The note with it: LX-2, 44 h. In outline:
as §2

Experiment [14] relates to DU-145. As to the kind of experiment: Cytotoxicity against human DU145 cells assessed as cell viability after 72 hrs by CCK8 assay. The note with it: DU-145, 72 h. It counts as functional, cell-based. In outline:
as §1

As for `C/C=C(\C)C(=O)O[C@@H]1[C@@H](C)[C@@]2(O)[C@@H](C(=O)C(CO)=C[C@]3(O)C(=O)C(C)=C[C@@H]23)[C@@H]2C(C)(C)[C@]12OC(=O)C(C)CC` (stereo partly drawn), the IC50 (commonly the point on the concentration scale where inhibition reaches its midpoint) in experiment [1] is 20 µM; in experiment [2], 4.8 µM; in experiment [3] it was 23 µM; in experiment [4], above 50 µM; in [5], 17 µM; in [6], 10 µM. Also, the concentration for half-maximal inhibition (IC50) was 5 µM in experiment [7]; 10 µM in experiment [8]; above 50 µM in experiment [9]; 21 µM in [10]; 19 µM in experiment [11]; 455 µM in [12]. For the same compound, the figures for the 50% inhibitory concentration (IC50) in experiment [13] and in experiment [14] were above 500 µM and 10 µM, respectively.
For the compound `CCC(C)C(=O)O[C@@]12[C@H](OC(C)=O)[C@@H](C)[C@@]3(O)[C@@H](C(=O)C(CO)=C[C@]4(O)C(=O)C(C)=C[C@@H]34)[C@@H]1C2(C)C` (stereo partly drawn), the IC50 was above 50 µM in [1]; 10 µM in experiment [2]; above 50 µM in experiment [3]; above 50 µM in [4]; 7.2 µM in [5]; 9.9 µM in [6]. Also, the IC50 in experiment [7] was 10 µM; in experiment [8], 10 µM; in experiment [9], above 50 µM; in experiment [10], 14 µM; in [11], above 50 µM; in experiment [12] it was 147 µM. The IC50 in [13] was 352 µM; in [14], 11 µM.
For `CC(=O)O[C@@H]1[C@@H](C)[C@@]2(O)[C@@H](C=C(CO)C[C@]3(O)C(=O)C(C)=C[C@@H]23)[C@@H]2C(C)(C)[C@]12OC(=O)C(C)C`, the IC50 is 13 µM in [1]; 2.4 µM in experiment [2]; 13 µM in [3]; above 50 µM in [4]; 4 µM in experiment [5]; 12 µM in experiment [6]. In addition, the IC50 in [7] was 3.9 µM; in experiment [8], 10 µM; in experiment [9], above 50 µM; in experiment [10], 6.8 µM; in experiment [11], 5.8 µM; in experiment [12], 292 µM. In addition, the IC50 is above 500 µM in [13] and 7.2 µM in experiment [14].
With `CCC(C)C(=O)O[C@@]12[C@H](OC(=O)c3ccccc3)[C@@H](C)[C@@]3(O)[C@@H](C=C(CO)C[C@]4(O)C(=O)C(C)=C[C@@H]34)[C@@H]1C2(C)C` (stereo partly drawn), the IC50 in [1] stood at 20 µM; in [2], 12 µM; in experiment [3], 10 µM; in experiment [4], 0.14 µM; in experiment [5] it was 15 µM; in experiment [6], 6.8 µM. Moreover, the concentration for half-maximal inhibition (IC50) in experiment [7] worked out at 4.6 µM; in [8] it was 3.3 µM; in experiment [9], 8.5 µM; in experiment [10] it was 17 µM; in experiment [11] it was 6.9 µM; in experiment [12], 420 µM. The IC50 in experiment [13] was above 500 µM; in experiment [14], 4.3 µM.
Consider `C/C=C(\C)C(=O)O[C@@H]1[C@@H](C)[C@@]2(O)[C@@H](C=C(CO)C[C@]3(O)C(=O)C(C)=C[C@@H]23)[C@@H]2C(C)(C)[C@]12OC(=O)C(C)C`, for which the IC50 in [1] is above 50 µM; in experiment [2], 1.1 µM; in [3], 43 µM; in experiment [4], above 50 µM; in [5], 4.4 µM; in experiment [6], 1.2 µM. For the same compound, the IC50 in experiment [7] is 9.2 µM; in experiment [8], 10 µM; in experiment [9], above 50 µM; in experiment [10], 5.5 µM; in experiment [11], 32 µM; in experiment [12], 171 µM. The IC50 is above 500 µM in experiment [13] and 1.1 µM in [14].
On to `C/C=C(\C)C(=O)O[C@@H]1[C@@H](C)[C@@]2(O)[C@@H](C=C(CO)C[C@]3(O)C(=O)C(C)=C[C@@H]23)[C@@H]2C(C)(C)[C@]12OC(=O)C(C)CC` (stereo partly drawn), for which the IC50 was 1 µM in experiment [2]; above 50 µM in [4]; 2.2 µM in experiment [5]; 1.2 µM in experiment [6]; 10 µM in [7]; 10 µM in [8]. In addition, the half-maximal inhibitory concentration (IC50) in [9] was above 50 µM; in experiment [10], 2.6 µM; in experiment [12], 157 µM; in experiment [13] it was above 500 µM; in experiment [14], 5 µM.
In the case of `CCC(C)C(=O)O[C@@]12[C@H](O)[C@@H](C)[C@]3(O)[C@@H]4C=C(C)C(=O)[C@@H]4CC(CO)=C[C@H]3[C@@H]1C2(C)C` (stereo partly drawn), the IC50 was 24 µM in experiment [1]; 9.9 µM in experiment [2]; 5.4 µM in [3]; above 50 µM in experiment [4]; 8 µM in experiment [5]; 9.8 µM in [6]. Further, the IC50 in [7] was 10 µM; in experiment [8], 3.3 µM; in experiment [9], above 50 µM; in experiment [10], 18 µM; in experiment [11], 4.5 µM; in [12], 191 µM. In addition, the 50% inhibitory concentration (IC50) in experiment [13] was above 500 µM; in [14] it was 10 µM.
As for `CC(=O)O[C@H]1C(=O)[C@@]2(C)[C@H]([C@H](OC(=O)c3ccccc3)[C@]3(O)C[C@H](OC(=O)[C@H](O)[C@@H](NC(=O)c4ccccc4)c4ccccc4)C(C)=C1C3(C)C)[C@]1(OC(C)=O)CO[C@@H]1C[C@@H]2O` [PACLITAXEL], the IC50 in experiment [1] amounted to 0.0062 µM; in [2] it was 0.0022 µM; in experiment [3], 0.0051 µM; in [5], 0.0052 µM; in experiment [6] it was 0.0018 µM; in experiment [8] it was 0.0077 µM. Moreover, the half-maximal inhibitory concentration (IC50) in [10] came to 0.0025 µM; in experiment [14], 0.0034 µM.
